Shown are actives, neighbours in structure and some others; about 1.9% of the full set was active somewhere.
Neddyl block – inhibitors of human cullin neddylation; P61081+Q13564; TR-FRET cullin neddylation, biochemical; inhibition, % at 25 µM; actives 0.58% (n = 360,000); in the data active = inhibition above about 36%
SR-BI DiI-HDL act – SR-BI HDL lipid transfer activation; AID 504775; CHO ldlA[mSR-BI] cells, DiI-HDL uptake fluorescence, 3 h; 100 = double the neutral-control signal; activation, % at 12.5 µM; actives 0.096% (n = 320,000);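 active = mean replicate activation of at least 60% and every replicate at or above 60%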;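 note: 0% = median plate neutral-control signal and 100% = twice that signal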
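System: LDL receptor-deficient CHO ldlA cells overexpressing murine SR-BI | Timing: 3 h uptake period with compound, 37 °C | Medium: HEPES-buffered (25 mM, pH 7.4) F12 plus 0.5% BSA | Dosing: Single-point compound dose | Signal: Bottom-read fluorescence, 550/595 nm | Read-out: Retained DiI signal reflecting DiI-HDL uptake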
UBC13 polyUb – human UBC13 polyubiquitination inhibition. inhibition, % at 20 µM. UBC13 polyubiquitin chain formation, TR-FRET. P61088. actives 0.47% (n = 330,000). AID 485273; in the data active = inhibition above about 45%, passing the limit was not always enough
SR-BI HDL uptake – inhibitors of mouse SR-BI mediated HDL lipid uptake; Q61009; ldlA[mSR-BI] CHO cells, DiI-HDL uptake fluorescence, 3 h; inhibition, % at 12.5 µM; actives 0.96% (n = 320,000);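 active = mean replicate inhibition of at least 70% and a set share of replicates each scoring 70 or more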;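 note: 0% = median of neutral control wells and 100% = median of positive control wells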
Target sequence (Q61009 whole entry, looked up): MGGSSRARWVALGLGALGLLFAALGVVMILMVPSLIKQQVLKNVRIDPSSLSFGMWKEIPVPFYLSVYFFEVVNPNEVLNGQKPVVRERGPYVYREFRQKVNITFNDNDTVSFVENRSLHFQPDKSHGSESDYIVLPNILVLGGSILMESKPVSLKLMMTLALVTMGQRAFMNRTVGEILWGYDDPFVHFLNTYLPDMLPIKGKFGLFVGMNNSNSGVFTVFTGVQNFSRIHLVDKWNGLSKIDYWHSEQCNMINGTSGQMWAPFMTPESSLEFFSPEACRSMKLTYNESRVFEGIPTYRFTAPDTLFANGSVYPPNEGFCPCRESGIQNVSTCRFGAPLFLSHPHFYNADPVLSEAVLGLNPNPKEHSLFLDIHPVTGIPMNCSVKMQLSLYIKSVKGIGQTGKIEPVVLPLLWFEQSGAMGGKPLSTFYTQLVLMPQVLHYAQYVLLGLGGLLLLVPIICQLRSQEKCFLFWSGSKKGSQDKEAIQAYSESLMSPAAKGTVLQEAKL
Casp3 counter – caspase-3 inhibition (UBC13 counter-screen); Recombinant caspase-3, Caspase-Glo 3/7 luminescence, 60 min; AID 488856; actives 4% (n = 1,400); shares compounds with UBC13 polyUb; inhibition, % at 20 µM;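 active = mean inhibition across replicates above about 26%, limit read from the data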;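 note: plate controls were DMSO with caspase-3 for no effect and DMSO wells lacking enzyme for full effect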
UBC13 confirm – human UBC13 polyubiquitin inhibition, confirmed | inhibition, % at 10 µM | UBC13 polyubiquitination, TR-FRET, biochemical | actives 68% (n = 1,400) | shares compounds with UBC13 polyUb; in the data active = inhibition above about 45%
* hit, by the source's call; nt = no result given; ! = a repeat was not active.

SMILES	Neddyl block	SR-BI DiI-HDL act	UBC13 polyUb	SR-BI HDL uptake	others
C1=C(c2c[nH]c3ccccc23)CCNC1	nt	nt	96*	nt
O=C(N/N=C/c1c(O)n(C2CCCCC2)c(=S)[nH]c1=O)c1ccccc1	36	-15	-27	15
COc1cc(C(=O)Nc2ccc(Br)cc2C(=O)c2ccccc2)cc(OC)c1OC	7	-81	7	81*
Cc1cccc(N2C(=O)NC(=O)/C(=C/c3cc4c(cc3[N+](=O)[O-])OCO4)C2=O)c1	49*	11	-19	-11
O=c1c2ccccc2[nH]c(=S)n1-c1ccc(Br)cc1	-195	-11	17	11
Cc1ccc(N2C(=O)NC(=O)/C(=C/c3ccoc3)C2=O)cc1	98*	nt	nt	nt
COC(=O)C1=C(c2ccc(F)cc2OCc2ccccc2)C[C@@H]2CC[C@H]1N2C(=O)NC1CCN(Cc2ccccc2)CC1	-5	-3	51*	3	Casp3 counter=-3;UBC13 confirm=38
Cc1cc(Br)cn2c(CC(=O)N3CCCCC3)c(-c3ccc(F)cc3)nc12	-393	nt	nt	nt
Cc1ccc2c(c1)C1C[N+](C)(CC(=O)c3ccc(Cl)cc3Cl)CCC1N2C(=O)c1ccc(F)cc1 (configuration not stated)	7	-23	47*	23	Casp3 counter=5;UBC13 confirm=49*
Nc1ccccc1C(=O)OCCOc1ccccc1	nt	17	14	-17
COc1ccc(CCn2c(O)c(C=Nc3ccc(NC(C)=O)cc3)c(=O)[nH]c2=O)cc1OC	nt	16	-1	-16
CC(C)CN1Cc2ccccc2-n2nncc2C1	-4	nt	nt	nt
Cc1ccc(-c2cc(-c3ccc(C)cc3)[n+](-c3ccccc3)c(-c3ccc(C)cc3)c2)cc1	45*	-2	37	2
Fc1ccc(C(OCCN2CCN(CCCc3ccccc3)CC2)c2ccc(F)cc2)cc1	4	-12	49*	12
Cc1cccc(C2=NCC(=O)N(CC(=O)NCc3ccco3)c3sc4c(c32)CCCC4)c1	-3	-77	-4	77*
ClCCN1CCN(c2ccnc3cc(Cl)ccc23)CC1	-6	-3	62*	3	Casp3 counter=-2;UBC13 confirm=90*
C=CC12CN(C)C3C4COC(CC41)C1(C(=O)Nc4ccccc41)C32 (configuration not stated)	5	nt	nt	nt
CCN(CC)C(=O)c1ccc(NC(=O)c2ccc(-c3nn(C)c(=O)c4ccccc34)cc2)cc1	-12	-81	4	81*
COc1ccc(CCN)cc1OC	-10	26	2	-26
CCOC(=O)[C@]12Cc3cc(Cl)ccc3[C@H]1N(C(C)C)C(=O)c1ccccc12	4	nt	nt	nt
CC(C)N1CC=C(c2c[nH]c3ccccc23)CC1	-3	32	-21	-32
CCC(c1nnnn1C1CCCCC1)N1CCC2(CC1)C(=O)NCN2c1ccccc1 (configuration not stated)	2	nt	nt	nt
Cc1ccc2c(c1)C1CN(C)CCC1N2C(=O)/C(C#N)=C/c1ccc2c(c1)OCO2 (configuration not stated)	-6	-22	46*	22	Casp3 counter=1;UBC13 confirm=56*
CC1(C)CC(=O)CC(C)(C)N1O	-2	nt	nt	nt
CC(=O)N1N=C(c2cccnc2)CC1c1ccccc1O (configuration not stated)	-1	8	2	-8
SMILES	Neddyl block	SR-BI DiI-HDL act	UBC13 polyUb	SR-BI HDL uptake	others
COc1ccc(O)c2c(=O)c3c(OC)cc4c(c3oc12)C1C=COC1O4 (configuration not stated)	2	-4	nt	4	Casp3 counter=-4
CCOC(=O)[C@]12Cc3ccccc3[C@H]1N(CCC(=O)OC)C(=O)c1cc(OC)ccc12	9	nt	nt	nt
CC[C@@H]1C=CC=CC[C@H](C)[C@@H](O)[C@@H](C)C(=O)[C@H](C)[C@@H](O)[C@H](C)C(=O)[C@H](C)[C@@H](O)[C@H](C)C=CC(=O)O[C@H]2[C@@H](C)[C@@H](CC1)O[C@@]1(CC[C@@H](C)[C@@H](C[C@H](C)O)O1)[C@@H]2C	nt	nt	59*	nt
Clc1ccc(CCC(Cn2ccnc2)Sc2c(Cl)cccc2Cl)cc1 (configuration not stated)	-2	-20	48*	20	Casp3 counter=-5;UBC13 confirm=34
COc1ccc(-n2nnnc2C(c2cccs2)N2CCC(n3c(=O)[nH]c4ccccc43)CC2)cc1 (configuration not stated)	6	nt	nt	nt
Cc1ccc(-c2cc(-c3ccccc3)cc(-c3ccccc3)[n+]2-c2ccccc2)cc1	24	17	16	-17
O=C1NC(=O)C2(Cc3ccccc3N3CCCC32)C(=O)N1c1cccc(Cl)c1 (configuration not stated)	-5	3	1	-3
CN1C2CCC1CC(OC(=O)c1ccc(Cl)cc1)C2 (configuration not stated)	-1	11	6	-11
O=C(c1cc2cc(Br)ccc2[nH]1)N1CCC2(CC1)OCCO2	-232	424*	-2	-424
O=C(C(=O)N1CCOCC1)c1cn(Cc2ccccc2)c2ccccc12	0	6	45*	-6	Casp3 counter=0;UBC13 confirm=37
CN1CCN(c2ccc(N)c(N3CCN(C)CC3)c2)CC1	-3	10	49*	-10	Casp3 counter=1;UBC13 confirm=78*
CCOC(=O)CNC(=O)N1Cc2cc(N3CCOCC3)ccc2-n2nncc2C1	2	nt	nt	nt
CSCCC(c1nnnn1C(C)(C)C)N1CCC2(CC1)C(=O)NCN2c1ccccc1 (configuration not stated)	2	nt	nt	nt
Ic1ccccc1CN[C@@H]1C2CCN(CC2)[C@@H]1C(c1ccccc1)c1ccccc1	1	11	49*	-11	Casp3 counter=-3;UBC13 confirm=28
CCCCCCCCCCCCCCCC[N+](C)(C)C	-8	6	90*	-6	Casp3 counter=8;UBC13 confirm=84*
O=C1NCN(c2ccccc2)C12CCN(C(c1nnnn1-c1ccc3c(c1)OCCO3)C1CC1)CC2 (configuration not stated)	-6	nt	nt	nt
COc1cc(C(=O)NN=Cc2ccc(N(CCCl)CCCl)cc2)cc(OC)c1OC	nt	-76	nt	76*
NCCc1ccc(OCc2ccccc2)c(OCc2ccccc2)c1	-12	-5	60*	5	Casp3 counter=0;UBC13 confirm=59*
CC(=O)N1N=C(c2c(O)n(C)c(=O)n(C)c2=O)CC1c1ccccc1 (configuration not stated)	19	-4	51*	4	Casp3 counter=2;UBC13 confirm=22
Cc1cccc(N2CCc3c2nc2ccccc2c3N)c1	-86	-29	62*!	29	Casp3 counter=0;UBC13 confirm=47*
CC(C)c1ccc(-n2c(O)c(/C=N/NC(=O)c3ccccc3O)c(=O)[nH]c2=S)cc1	15	-107	0	107*
Cc1ccc(C(O)(C(=O)OC(C)C)C(O)c2ccccc2)cc1 (configuration not stated)	-6	nt	nt	nt
O=c1c2ccccc2[nH]c(=S)n1-c1cccnc1	nt	nt	23	nt
COc1ccc(S(=O)(=O)N2CC3CC(C2)c2cccc(=O)n2C3)cc1 (configuration not stated)	4	-9	14	9
C=C1C(=O)OC2CC3(C)OC3C3OC3C3=CC(OC3=O)C12 (configuration not stated)	5	nt	nt	nt
